Source: PubChem
Shown are actives, neighbours in structure and some others; about 2.3% of the full set was active somewhere.
HNF4A DNA FP = change in binding of human HNF4 alpha to DNA | P41235 | HNF4a-FITC DNA binding, fluorescence polarization, 1 h | activity change, % at 10 µM | 360,000 tested, 0.3% active | AID 1224865; in the data active = activity change above about 30%, passing the limit was not always enough
Target sequence (P41235 whole entry, looked up): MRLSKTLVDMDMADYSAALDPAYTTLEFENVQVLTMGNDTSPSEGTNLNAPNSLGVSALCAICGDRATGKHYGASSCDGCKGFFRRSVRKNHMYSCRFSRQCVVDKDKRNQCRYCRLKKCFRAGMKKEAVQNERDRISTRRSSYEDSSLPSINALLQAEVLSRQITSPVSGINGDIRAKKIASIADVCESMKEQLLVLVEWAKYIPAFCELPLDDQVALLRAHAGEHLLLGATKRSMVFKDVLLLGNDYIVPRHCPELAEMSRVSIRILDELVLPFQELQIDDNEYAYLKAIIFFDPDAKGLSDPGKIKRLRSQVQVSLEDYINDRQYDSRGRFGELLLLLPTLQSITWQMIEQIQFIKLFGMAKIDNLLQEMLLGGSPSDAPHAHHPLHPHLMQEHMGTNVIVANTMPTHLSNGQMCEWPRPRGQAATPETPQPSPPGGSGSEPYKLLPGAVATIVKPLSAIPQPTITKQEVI
TPT1 inh = blocks Candida albicans tRNA 2'-phosphotransferase. recombinant caTPT1, FP RNA substrate dephosphorylation. inhibition, % at 5 µM. 300,000 tested, 0.81% active;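 active = inhibition above the mean of all tested compounds plus 3 SD, set per screening campaign, cut at about 24% in these data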;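 also: plate controls were DMSO alone for no effect and ferristatin control at 100 nM for full effect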
Myeloid diff 2 = compounds promoting myeloid differentiation | 360,000 tested, 1% active | calls only at 10 µM | ER-HoxA9 myeloid progenitors, lysozyme-GFP differentiation, flow cytometry;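 active = normalized GFP-positive differentiation at or above the plate's own cutoff, the solvent-only control mean plus 3 SD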;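 also: cells exposed to compound for four days before flow analysis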
CSN deneddyl inh = inhibitors of human CSN-mediated cullin deneddylation | Q92905 | Purified CSN, SCF-Nedd8-OG deneddylation, fluorescence polarization | inhibition, % at 12.5 µM | 360,000 tested, 0.38% active;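 active = pattern-corrected inhibition above about 35%, with an unprinted fluorescence ratio check between 0.5 and 1.5, limit read from the data, passing the limit was not always enough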;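 also: 0% = enzyme with substrate and 100% = substrate without enzyme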
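Assay system: purified human Csn5 enzyme expressed in HEK293T cells; measure: % inhibition; also added: SCFSkp2-Nedd8OG substrate at 10 nM final; technique: fluorescence polarization; times: reaction 90 min, room temperature; medium: Tris buffer pH 7.5, NaCl, DTT, Tween-20, trehalose, ovalbumin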
Rpn11 inh = Rpn11 (human) deubiquitinase inhibition; inhibition, % at 20 µM; O00487; AID 588493; human 26S proteasome, Ub4-pepOG fluorescence polarization; 20S core pre-blocked with epoxomicin; 360,000 tested, 0.59% active;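 active = inhibition at 20 µM, scaled to each plate's controls, above about 33%, limit read from the data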
An asterisk follows results filed as active; i = inactive; · = not tested or not shown; + = active, no number.

SMILES	HNF4A DNA FP	TPT1 inh	Myeloid diff 2	CSN deneddyl inh	Rpn11 inh
COc1ccc2c(c1)c(=O)oc1c(C)c(OCC(=O)N3CCc4ccccc4C3)ccc12	-9	1	i	36*	3
COC1(OC)N=C(N)C2(C#N)C(c3cccc(Oc4ccccc4)c3)C12C#N (stereo unspecified)	0	2	i	-1	10
O=C(CN1C(=O)CSc2ccc(S(=O)(=O)N3CCOCC3)cc21)NCCCN1CCc2ccccc2C1	-8	-3	i	1	-9
CCn1c(-c2ccc[nH]c2=O)nc2ccccc21	-3	-1	+	4	6
CCc1nc(N)nc(N)c1-c1ccc(Cl)cc1	5	-1	+	0	4
O=c1/c(=C\c2ccc(O)cc2)sc2nc(-c3ccccc3)c(-c3ccccc3)n12	52*	15	i	13	28
CC(C)(C)OC(=O)CN1C(=O)S/C(=C\c2ccc(-c3cccc(C(=O)O)c3)o2)C1=O	·	5	·	·	·
O=C(CN1C(=O)NC2(CCCC2)C1=O)N1CCN(S(=O)(=O)c2ccccc2[N+](=O)[O-])CC1	6	4	i	1	1
COc1ccc(Oc2c(OC)cc(NCc3ccc(CN)cc3)c3ncccc23)cc1	-40	·	+	42*	20
N#CC(C#N)=C1C=C2C=C(N3CCOCC3)CCC2CC1 (stereo unspecified)	-112	·	+	-101	·
CCOc1ccccc1OCCCC(=O)N(CC)CC(=O)Nc1c(F)cccc1F	1	-3	i	2	-3
O=c1cc(-c2ccccc2Cl)oc2c(NS(=O)(=O)c3cc(Cl)cc(Cl)c3O)ccc(O)c12	-22	2	i	47*	10
CCNc1cc2n(c(=O)n1)CCc1cc(OC)c(OC)cc1-2	0	3	i	3	-4
Cc1ccsc1C(=O)NC1CCCN(Cc2ccc(Cl)cc2)C1 (stereo unspecified)	1	·	i	1	-19
COc1ccc(CC(=O)NC(=S)Nc2cccc(C)c2)cc1	0	1	+	-2	-4
NC(Cc1ccccc1)c1csc(Nc2nccc(C(F)(F)F)n2)n1 (stereo unspecified)	1	·	i	-3	8
CCCNC(=O)c1ccc(N2CCC3(CC2)CC(c2ccccc2)=NO3)c(NC(=O)c2ccccc2)c1	3	-1	+	-2	2
Cc1ccc(C[n+]2ccccc2)cc1	2	-2	+	-3	-1
Cc1nc(C(F)(F)F)ccc1C(=O)N1CCCC(C)(C(=O)O)C1 (stereo unspecified)	3	·	i	2	-2
O=c1[nH]c2ccccc2nc1-c1nnnn1C1CCCC1	-1	·	i	-5	·
COC(=O)[C@@]1(Sc2ccc(C)cc2)CC(=O)N(C(=O)c2ccccc2)[C@@H]1c1ccccc1	-3	·	i	-4	·
Cc1nnc(SC(C)C(=O)NCC2CCCO2)n1-c1ccccc1 (stereo unspecified)	2	1	i	-6	0
N#C/C(=C/N1CCOCC1)c1ccccc1	-2	-2	i	-6	-5
CCCCN(C(=O)C1CC(=O)N(CCc2ccc(OC)c(OC)c2)C1)c1c(N)n(CC(C)C)c(=O)[nH]c1=O (stereo unspecified)	-1	·	i	-7	-3
O=C(/C=C/c1ccc(OCCCF)cc1)Nc1ccnc(-c2ccncc2)n1	4	1	i	3	0
CCN(CC)c1ccc(NC(=O)c2ccccc2OCC(=O)OC)cc1	1	-1	i	-2	3
CCN1CCN(C(=O)C(N)Cc2ccccc2)CC1 (stereo unspecified)	6	2	i	7	-1
COc1cc(NC(=O)c2ccc(C)cc2)ccc1NC(=O)c1cc2ccccc2o1	-3	2	+	7	3
COc1cccc(/C=N/Nc2ncnc3c2[nH]c2ccc(C)cc23)c1OC	52*	3	i	68*	4
CC1CCCN(CC(=O)Nc2ccc(S(=O)(=O)N3CCCC3)cc2)C1 (stereo unspecified)	-2	0	+	4	-3
